A selection: hits, their analogues and other compounds. The true share with any hit is near 2.2%.
CXCR6 block: CXCR6 receptor inhibitors, primary screen, cell-based, beta-arrestin, luminescence, CHO-K1 PathHunter, 1536-well; AID 602244, 2012; actives 0.36% (n = 360,000); inhibition, % at 20 µM; C-X-C chemokine receptor type 6 (Homo sapiens), O00574; in the data active means inhibition above about 34%, passing the limit was not always enough;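 further: antagonist mode with CXCL16 agonist at 10 nM final; 0% = 10 nM CXCL16 with DMSO and 100% = unstimulated wells without agonist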
APJ antag: antagonists of human apelin receptor APJ, primary screen, CHO-K1 cells, beta-arrestin complementation, luminescence; actives 0.32% (n = 330,000); inhibition, % at 20 µM;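 active means inhibition above about 40% at 20 µM, limit read from the data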;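 further: cells challenged with 10 nM apelin-13 agonist together with compound; plate controls were apelin-13 plus DMSO wells for no effect and DMSO wells lacking apelin-13 for full effect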
m5-HT2A agonist: mouse Htr2a agonists via beta-arrestin recruitment, primary screen, cell-based, luminescence. activation, % at 7.6 µM. AID 624169, 2012. CHO-K1 mHTR2A beta-arrestin complementation; percent of 30 µM serotonin response. actives 0.66% (n = 360,000);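 active means activation above a run cutoff, the mean activation of all tested compounds plus 3 SD, cut at about 14% in these data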;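 further: 0% = plate median of compound wells and 100% = 30 µM serotonin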
CCR6 antag: CCR6 receptor antagonists, primary screen, cell-based, CHO-K1, luminescence, beta-arrestin, uHTS; CHO-K1 CCR6 PathHunter beta-arrestin, CCL20-stimulated; inhibition, % at 20 µM; C-C chemokine receptor type 6 (Homo sapiens), P51684; AID 493098, 2011; actives 0.49% (n = 340,000);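 active means compounds whose inhibition of the agonist-driven luminescence signal at 20 µM reaches about 50%, limit read from the data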;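 further: cells stimulated with CCL20 at 14 nM final; plate controls were DMSO with CCL20 for no effect and DMSO without agonist for full effect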
EBI2 block: EBI2 receptor antagonists, beta-arrestin recruitment, primary screen, cell-based, luminescence, 7a,25-OHC stimulation, uHTS. G-protein coupled receptor 183 (Homo sapiens), P32249. 7a,25-OHC stimulated. inhibition, % at 5 µM. actives 0.81% (n = 360,000); in the data active means inhibition above about 38%;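 further: enzyme fragment complementation signal reports receptor beta-arrestin coupling in cells; 0% = agonist plus DMSO wells and 100% = wells without agonist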
APJ ag: agonists of human apelin receptor APJ, primary screen, CHO-K1 cells, PathHunter beta-arrestin, luminescence. P35414. actives 0.11% (n = 330,000). 0% DMSO wells, 100% apelin. AID 2520, 2010. activation, % at 20 µM;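 active means activation more than six SD over the plate average, tested at 20 µM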;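 further: 0% = DMSO alone and 100% = apelin-13 at 10 nM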
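Incubation: overnight seeding, 90 min compound at 25 °C, 1 h detection; test system: PathHunter CHO-K1 APJ (AGTRL-1) beta-arrestin reporter cells; amount: 1000 cells/well; doses: one dose, 20 µM compound, 1% DMSO; measured by: beta-gal luminescence; measure: agonist-driven arrestin binding to APJ; benchmarks: negative DMSO alone, positive Apelin-13 at 10 nM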
MOR ag counter: OPRM1 agonists via beta-arrestin recruitment, confirmation, counter-screen for mouse HTR2A agonist project, cell-based, luminescence, single concentration; AID 624380, 2012; activation, % at 9.3 µM; U2OS OPRM1 beta-arrestin PathHunter; DMSO 0%, DAMGO 9.3 µM 100%; actives 5.3% (n = 2,300); shares compounds with m5-HT2A agonist;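 active means mean activation above the mean of DMSO-only wells plus 3 SD, cut at about 0.5% in these data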
Target sequence (P35372 whole entry, looked up): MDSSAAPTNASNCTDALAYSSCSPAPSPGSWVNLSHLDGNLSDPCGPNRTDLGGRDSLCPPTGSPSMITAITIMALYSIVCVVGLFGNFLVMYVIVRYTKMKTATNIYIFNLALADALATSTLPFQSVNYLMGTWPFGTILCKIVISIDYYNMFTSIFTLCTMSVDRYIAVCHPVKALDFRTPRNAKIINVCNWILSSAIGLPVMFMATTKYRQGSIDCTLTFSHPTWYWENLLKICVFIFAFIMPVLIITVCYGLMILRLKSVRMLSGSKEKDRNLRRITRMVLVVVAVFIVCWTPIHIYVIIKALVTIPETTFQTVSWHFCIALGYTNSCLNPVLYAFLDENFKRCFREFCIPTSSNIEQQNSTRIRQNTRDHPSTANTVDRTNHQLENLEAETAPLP
HTR2A ag conf: mouse HTR2A agonists, beta-arrestin recruitment, confirmation, cell-based, luminescence, CHO-K1 PathHunter, triplicate; shares compounds with m5-HT2A agonist; DMSO 0%, 30 µM serotonin 100%; activation, % at 7.6 µM; actives 19% (n = 2,300);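 active means mean activation across triplicates above the hit threshold derived in the original primary screen, cut at about 15% in these data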
* marks the source's active call; other numbers are inactive results.

`Cc1cc(C(=O)CSc2nnc(-c3ccc(F)cc3)o2)c(C)n1CC1COc2ccccc2O1` (centres undefined) gave CXCR6 block 9, APJ antag 29, m5-HT2A agonist 16*, CCR6 antag 11, EBI2 block 11, APJ ag -5, MOR ag counter -1 and HTR2A ag conf 0.
Screening CCOC(=O)[C@]12CCCC=C1N(CCC1=CCCCC1)C(=O)[C@H](CC(=O)N1CCC(c3ccccc3)CC1)C2 returned m5-HT2A agonist -4 and EBI2 block 15.
For Cc1cc(NS(=O)(=O)c2ccc(NC(=S)NC(=O)c3cccc(S(=O)(=O)N(C)C)c3)cc2)no1 the results were CXCR6 block 23, APJ antag 28, m5-HT2A agonist 16*, CCR6 antag 39, EBI2 block 6, APJ ag -2, MOR ag counter -1 and HTR2A ag conf -4.
For Cc1cccc(NC(=O)Nc2ccc(Oc3c(F)c(F)c(F)c(F)c3F)cc2)c1 the results were CXCR6 block -8, APJ antag -2, m5-HT2A agonist 0, CCR6 antag 9, EBI2 block 8 and APJ ag 3.
For CC(C)c1ccc(CN2CCC2(C)C(=O)Nc2cnc3ccccc3c2)cc1 (centres undefined) the results were CXCR6 block -4, m5-HT2A agonist 3 and EBI2 block 7.
Screening CC1(C(=O)Nc2ccc(Cl)c(Cl)c2)CCN1C(=O)Cc1cccc2ccccc12 (centres undefined) returned CXCR6 block 0, m5-HT2A agonist -5 and EBI2 block 7.
`Cc1cc(NC(=O)c2cccc(S(=O)(=O)N3CCOCC3)c2)no1` gave CXCR6 block -3, APJ antag -5, m5-HT2A agonist -3, CCR6 antag 8, EBI2 block 5 and APJ ag -2.
For CCc1ccccc1NC(=O)c1cc(S(=O)(=O)N2CCc3ccccc32)cn1C the results were CXCR6 block -3, APJ antag 10, m5-HT2A agonist 28*, CCR6 antag -4, EBI2 block 15, APJ ag -3, MOR ag counter 0.7* and HTR2A ag conf -2.
Fc1cccc(Cc2c(-c3ccccc3)nc3ccc(Cl)cn23)c1 was read as CXCR6 block 19, m5-HT2A agonist -3 and EBI2 block -1.
`C=CCNC(=O)/C(C#N)=C/c1c(N2CCN(c3cccc(Cl)c3)CC2)nc2c(C)cccn2c1=O` gave CXCR6 block 19, APJ antag -15, m5-HT2A agonist 20*, CCR6 antag 10, EBI2 block 6, APJ ag -5, MOR ag counter -1 and HTR2A ag conf 6.
For O=C(COC(=O)CCC(=O)c1ccc(Cl)cc1)NCCc1ccccc1 the results were CXCR6 block 0, APJ antag -4, m5-HT2A agonist 18*, CCR6 antag -3, EBI2 block 1, APJ ag -1, MOR ag counter -1 and HTR2A ag conf -4.
Screening CNC(=O)/C(C#N)=C/c1c(N2CCN(c3cccc(Cl)c3)CC2)nc2c(C)cccn2c1=O returned CXCR6 block 14, APJ antag -8, m5-HT2A agonist 19*, CCR6 antag 22, EBI2 block -4, APJ ag -5, MOR ag counter -1 and HTR2A ag conf 0.
Screening COc1ccc(NC(=O)c2sccc2-n2cccc2)cc1 returned CXCR6 block -3, APJ antag 2, m5-HT2A agonist 5, CCR6 antag 18, EBI2 block 3 and APJ ag -3.
Screening OCCOCCN1CCN(C2=Nc3ccccc3Sc3ccccc32)CC1 returned CXCR6 block -2, APJ antag 14, m5-HT2A agonist -2, CCR6 antag 11, EBI2 block -1 and APJ ag -5.
For CN1CCN(C(=O)c2ccc3ccccc3c2)CC1 the results were CXCR6 block -5, APJ antag -14, m5-HT2A agonist -4, CCR6 antag 11, EBI2 block 41 and APJ ag -4.
`Cc1ccc(O)c(N=Cc2cc(Cc3ccccc3)cc([N+](=O)[O-])c2O)c1` gave CXCR6 block 25, APJ antag -13, m5-HT2A agonist -4, CCR6 antag 29, EBI2 block -8 and APJ ag -1.
For CC(C(=O)O)c1ccc(C(=O)c2cccs2)cc1 (centres undefined) the results were CXCR6 block 2, APJ antag 21, m5-HT2A agonist 18*, CCR6 antag 2, EBI2 block -2, APJ ag -5, MOR ag counter 0 and HTR2A ag conf 49*.
COC(=O)CCC(=O)NNC(=O)c1ccc([N+](=O)[O-])cc1 was read as CXCR6 block -1, APJ antag -3, m5-HT2A agonist 14*, CCR6 antag 12, EBI2 block -4, APJ ag -2, MOR ag counter 0 and HTR2A ag conf 6.
`CC(C(=O)NCc1ccc(F)cc1)n1ccc2cc(S(=O)(=O)N3CCCC3)ccc21` (centres undefined) gave CXCR6 block 8, APJ antag 19, m5-HT2A agonist 15*, CCR6 antag 27, EBI2 block 3, APJ ag -6, MOR ag counter 0 and HTR2A ag conf 0.
For CCOC(=O)N1CCN(C/C(C)=C/c2ccccc2)CC1 the results were CXCR6 block 3, APJ antag 4, m5-HT2A agonist 18*, CCR6 antag 8, EBI2 block -3, APJ ag -3, MOR ag counter -1 and HTR2A ag conf 57*.
O=C(Cc1ccc(NC(=O)C2CCN(C(=O)CCc3ccccc3)CC2)cc1)Nc1ccc(C(=O)N2CCOCC2)cc1 was read as CXCR6 block 7, m5-HT2A agonist -2, CCR6 antag 3 and EBI2 block -2.
`C/C(=N\NC(N)=S)c1ccc2c(c1)OCCO2` gave CXCR6 block -2, APJ antag -32, m5-HT2A agonist -1, CCR6 antag 4, EBI2 block 3 and APJ ag 3.
Screening CCN1C(=O)N[C@@H](c2cccc(C(F)(F)F)c2)[C@@H](C(=O)OC)[C@H]1C returned CXCR6 block 0, APJ antag -58, m5-HT2A agonist -5, CCR6 antag 5, EBI2 block 5 and APJ ag 5.

Screens deposited in PubChem BioAssay by several laboratories.
